Measurements published in article PMC7919753 (ACS chemical biology, 2020).
Values joined by “and” are separate entries in the source; they are usually repeats but may differ in a detail not shown here. Equal entries are not always repeated. Where two headings read alike, the source gives them in different places. One block for each molecule: values may come before it.

Columns and labels:
[1] = system: brain microvascular endothelial cells (BMECs); assay: Effect on brain microvascular endothelial cells, 48 h exposure; format: cell-based; details: Endothelial cell, read-out: IC50 (effect on BMECs)
Pa02C = assay: PDAC 3-D spheroid model, Pa02C; format: cell-based, human; details: Pa02C PDAC spheroids, concentration-dependent
Summary of the method: (§1)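 TdTomato-transduced PDAC cells, kept under 10 passages, were seeded at 1,000 cells/well in ultralow-adherence plates. Medium held 3% reduced-growth-factor Matrigel and 5% FBS. Spheroids were treated on days 4 and 8, and red fluorescence was read on day 12. Percent viability was taken versus media control (mean ± s.d., n = 3). Relative IC50 came from a four-parameter logistic fit by non-linear least squares.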

RACK1 [2] = target: T1, RACK1 (Homo sapiens, UniProt P63244); assay: Thermal proteome profiling in GBM43 cells; format: binding; details: 10 μM, six temperatures 37-60 °C, cutoff ΔTm ≥ 3 °C
Summary of the method: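 GBM43 cells in PBS with protease inhibitors were treated 1 h at 37 °C with 10 µM test compound or DMSO. Fractions of 5 × 10⁶ cells were heated 3 min at 37, 40, 45, 50, 55 or 60 °C, then freeze-thaw lysed and spun at 100,000 × g. Soluble proteins were trypsin-digested and quantified by label-free LC-MS/MS. iBAQ-based melting curves gave ΔTm (treatment − vehicle), with a ≥3.0 cutoff.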

CD34+ progenitor cells = assay: Colony-forming unit; format: cell-based, human; details: colony formation assay, up to 100 μM, day 14
Summary of the method: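 Purified human umbilical cord blood CD34+ cells were incubated with test compound. They were plated with compound at 2 × 10³ cells per 35 mm dish in MethoCult H4434. Clonogenic progenitor colonies were counted by light microscopy on day 14 after exposure. IC50 came from dose-response curves.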

GBM43 spheroids [3] = assay: 3-D spheroid viability assay, GBM43; format: cell-based, human; details: for activity in spheroids (in words): concentration-dependent
astrocytes = assay: Astrocyte monolayer cell proliferation assay; format: cell-based, human; details: 2-D monolayer assay, up to 100 μM, 3 days
Summary of the method: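 Primary human fetal astrocytes were seeded at 8 × 10³/well in DMEM with 10% FBS and 1% penicillin/streptomycin. They were incubated 3 days with DMSO or test compound. MTS reagent was then added and incubated 1 h at 37 °C, and absorbance was read at 490 nm. Run in triplicate.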

[4] = system: brain microvascular endothelial cells (BMECs); assay: Matrigel-based tube formation assay; details: Endothelial cell, 8 h, read-out: IC50 (tube formation)
Summary of the method: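 Primary brain microvascular endothelial cells, 15,000 per well in EGM-2, were seeded on Matrigel pre-solidified 20 min at 37 °C. Test compound was added in DMSO. Tubes were observed every 2 h by brightfield and imaged at 8 h. Total tubule length from six images per treatment was normalised to DMSO. Treatments were compared to DMSO by one-way ANOVA with Dunnett's test.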

Panc10.05 (Pa16C) = assay: PDAC 3-D spheroid model, Panc10.05; format: cell-based; details: Homo sapiens, Panc1005, read-out: IC50 (cell viability)
Summary of the method: as §1

[5] = Stability in buffer by HPLC; format: physicochemical
GAPDH = GAPDH (Homo sapiens, UniProt P04406); assay: Cellular thermal shift assay; format: binding; details: GBM43 cells, concentration-dependent, heated to 45 °C
GAPDH, sequence (P04406 whole entry): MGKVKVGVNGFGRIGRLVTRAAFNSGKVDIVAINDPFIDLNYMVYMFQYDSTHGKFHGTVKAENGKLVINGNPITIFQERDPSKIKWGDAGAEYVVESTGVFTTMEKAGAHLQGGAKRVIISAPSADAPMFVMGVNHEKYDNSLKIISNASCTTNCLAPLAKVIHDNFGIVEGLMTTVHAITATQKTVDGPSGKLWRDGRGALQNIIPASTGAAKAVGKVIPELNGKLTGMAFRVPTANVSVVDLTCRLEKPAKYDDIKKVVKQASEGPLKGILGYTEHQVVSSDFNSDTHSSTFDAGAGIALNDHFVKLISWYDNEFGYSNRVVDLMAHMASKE
Summary of the method: (§2)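 GBM43 cells were exposed to varying concentrations of test compound, then heated to 45 °C. Protein remaining soluble was detected with target-specific antibodies. GAPDH was probed as a control for non-specific binding.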

Panc198 (Pa20C) = assay: PDAC 3-D spheroid model, Panc198; format: cell-based, human; details: Panc198 PDAC spheroids, concentration-dependent
Summary of the method: as §1

SJ-GBM2 spheroids = assay: 3-D spheroid viability assay, SJ-GBM2; format: cell-based, human; details: for activity in spheroids (in words): concentration-dependent
GBM10 spheroids = assay: 3-D spheroid viability assay, GBM10; format: cell-based, human; details: for activity in spheroids (in words): concentration-dependent
RACK1 [6] = target: T1, RACK1; assay: Cellular thermal shift assay; format: binding; details: GBM43 cells, concentration-dependent, 6 h treatment, heated to 45 °C, vs DMSO
Summary of the method: as §2

GBM43 spheroids [7] = details: read-out: IC50 (cell viability); GBM43, standard-of-care comparison; cited from earlier work

IC50 [1]: 3.5 µM | thermal shift of RACK1 (ΔTm) (RACK1 [2]): significant thermal shift | IC50 [4]: ~100 nM | IC50 (Panc10.05 (Pa16C)): 26 ± 5.9 µM | stability following incubation in buffer [5]: stable | GAPDH abundance after heating (CETSA) (GAPDH): no difference in protein abundance
SMILES: COc1cc2c(cc1NC(=O)C1CCC(=O)N1S(=O)(=O)c1ccc(C)cc1)oc1ccccc12 (stereo not shown) [Compound 1, N-(2-Methoxydibenzo[b,d]furan-3-yl)-5-oxo-1-tosylpyrrolidine-2-carboxamide]
activity in spheroid model (Pa02C): no activity | effect on cell viability of CD34+ cells (CD34+ progenitor cells): no effect | inhibition of cell viability (GBM43 spheroids [3]; GBM43 spheroids, single concentration 25 μM): 90% | IC50 (GBM43 spheroids [3]; Homo sapiens, 120 h, read-out: IC50 (cell viability)): 3.7 ± 0.1 µM | effect on cell viability of astrocytes (astrocytes): no effect | activity in spheroid model (Panc198 (Pa20C)): no activity

SMILES: COc1cc2c(cc1NC(=O)C1CCC(=O)N1S(=O)(=O)c1ccc(C)cc1)oc1ccc(Cl)cc12 (stereo not shown) [Compound 26, N-(8-Chloro-2-methoxydibenzo[b,d]furan-3-yl)-5-oxo-1-tosylpyrrolidine-2-carboxamide]
activity in spheroids (in words) (GBM43 spheroids [3]; GBM43 spheroids): no activity | activity in spheroids (in words) (SJ-GBM2 spheroids): no activity | activity in spheroids (in words) (GBM10 spheroids): no activity

SMILES: COc1cc2c(cc1NC(=O)C1CCC(=O)N1S(=O)(=O)c1ccc(C)cc1)oc1cc(Cl)ccc12 (stereo not shown) [Compound 27, N-(7-Chloro-2-methoxydibenzo[b,d]furan-3-yl)-5-oxo-1-tosylpyrrolidine-2-carboxamide]
activity in spheroids (in words) (GBM43 spheroids [3]; GBM43 spheroids): no activity | activity in spheroids (in words) (SJ-GBM2 spheroids): no activity | activity in spheroids (in words) (GBM10 spheroids): no activity

SMILES: COc1cc2c(cc1NC(=O)C1CCC(=O)N1S(=O)(=O)c1ccc(C(F)(F)F)cc1)oc1ccccc12 (stereo not shown) [Compound 25, N-(2-Methoxydibenzo[b,d]furan-3-yl)-5-oxo-1-((4-(trifluoromethyl)phenyl)sulfonyl)pyrrolidine-2-carboxamide]
fold decrease in IC50 compared to 1 (GBM43 spheroids [3]; GBM43 spheroids): ~10 fold | fold decrease in IC50 compared to 1 (SJ-GBM2 spheroids): ~10 fold | fold decrease in IC50 compared to 1 (GBM10 spheroids): ~10 fold

SMILES: O=NN(CCCl)C(=O)NC1CCCCC1 [CCNU, lomustine, reference compound]
inhibition of cell viability (GBM43 spheroids [3]; GBM43 spheroids, at 100 μM): about 50% | inhibition of cell viability (GBM10 spheroids; at 100 μM): about 50%

SMILES: COc1cc2c(cc1NC(=O)C1CCC(=O)N1Cc1ccc(C)cc1)oc1ccccc12 (stereo not shown) [Compound 23, N-(2-Methoxydibenzo[b,d]furan-3-yl)-1-(4-methylbenzyl)-5-oxopyrrolidine-2-carboxamide]
activity in spheroids (in words) (GBM43 spheroids [3]; GBM43 spheroids): loss of activity | activity in spheroids (in words) (GBM10 spheroids): loss of activity

SMILES: COc1cc2c(cc1NC(=O)C1CCC(=O)N1)oc1ccccc12 (stereo not shown) [Compound 24, N-(2-Methoxydibenzo[b,d]furan-3-yl)-5-oxopyrrolidine-2-carboxamide]
activity in spheroids (in words) (GBM43 spheroids [3]; GBM43 spheroids): loss of activity | activity in spheroids (in words) (GBM10 spheroids): loss of activity

RACK1 abundance after heating (CETSA) (RACK1 [6]): did not affect protein abundance
SMILES: COc1cc2c(cc1NC(=O)C1CCCN1S(=O)(=O)c1ccc(C)cc1)oc1ccccc12 (stereo not shown) [Compound 22, N-(2-Methoxydibenzo[b,d]furan-3-yl)-1-tosylpyrrolidine-2-carboxamide]
activity in spheroids (in words) (GBM43 spheroids [3]; GBM43 spheroids): loss of activity | activity in spheroids (in words) (GBM10 spheroids): loss of activity

SMILES: Cn1nnc2c(C(N)=O)ncn2c1=O [temozolomide]
IC50 (GBM43 spheroids [7]): 244 µM and ~250 µM
